# Ins promoter up = insulin promoter activators in MIN6 cells, imaging, high-content screening, mouse beta cells. MIN6 insulin promoter-GFP reporter; stronger effect = higher value. z-score at 5 µM. hit rate 0.3% among 190,000. AID 1625, 2009;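 active = z-score above 3 at 5 µM with at least 500 cells counted in the well; inconclusive = wells under 500 cells, flagged as cytotoxic or low count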
# BB579 growth dn = growth inhibitors of yeast BB579 in restrictive medium, primary screen, yeast lifespan-shortening project, S. cerevisiae. AID 804, 2007. inhibition, % at 10 µM. hit rate 0.51% among 140,000. OD615, 48 h;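 active = inhibition above a set limit, 3 SD over the mean compound inhibition, cut at about 44% in these data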
#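 System: Saccharomyces cerevisiae DeaD strain BB579, replicative lifespan model yeast | Buffer or medium: Restrictive glucose-based CSMM-D medium | Times: 4 h preincubation and 48 h exposure at 30 °C | Detection: OD615 turbidity measurement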
# Yeast life ext = compounds extending yeast replicative lifespan, primary screen, S. cerevisiae, OD615; S. cerevisiae growth with nicotinamide; deaD strain in restrictive glucose medium; inhibition of the nicotinamide effect, % at 10 µM; hit rate 0.68% among 130,000; AID 775, 2007;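 active = inhibition above a set limit, placed 3 SD over the median of all compounds, cut at about 26% in these data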
#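 assay system = DeaD-strain S. cerevisiae | buffer or medium = restrictive glucose medium | reagent = 1.5 mM nicotinamide | compound = 10 µM single point, 0.25% DMSO | incubation = 48 h compound exposure at 30 °C, humidified | signal = OD615 measurement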
# INS promoter inh = inhibitors of insulin promoter-driven GFP, primary screen, imaging, TRM-6 cells (human fetal islet line), eGFP reporter, cell count. inhibition, % at 2 µM. hit rate 0.9% among 130,000. reporter expression induced with tamoxifen;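 active = inhibition above the mean plus 3 SD, with well images judged a real hit on visual review, cut at about 60% in these data, passing the limit was not always enough; inconclusive = inhibition over the cutoff but images rejected on review; inactive = inhibition not above the cutoff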
# RAM inhibit = inhibitors of the yeast RAM network, primary screen, dse1pr::URA3 reporter, 5-FOA selection. S. cerevisiae dse1pr::URA3 reporter, 5-FOA growth OD615, 2 d; analog-sensitive cbk1-as2 kinase mutant strain. inhibition, % at 50 µM. hit rate 1.8% among 190,000. AID 868, 2007;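 active = inhibition above a set limit, 3 SD over mean compound inhibition, cut at about 8.4% in these data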;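 note: inhibition rescues growth on 5-FOA so higher OD means more RAM inhibition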
# Numbers stand for hits; 0 = inactive; ? = inconclusive; - = not tested or not shown. A selection: hits, their analogues and other compounds. The true share with any hit is near 3%.
SMILES,Ins promoter up,BB579 growth dn,Yeast life ext,INS promoter inh,RAM inhibit
CCCCCCCCCCCCCCCC[n+]1ccc(C(N)=O)cc1,0,100,0,-,0
CS(=O)(=O)c1nc(-c2ccc(F)cc2)cc(C(F)(F)F)n1,0,-,-,-,0
Cn1c(N2CCOCC2)c(/C=N/OC(=O)c2ccc(F)cc2)c2ccccc21,0,85.4,0,-,0
COc1ccc(/C=C2/C(=O)ON=C2c2ccccc2)cc1OC,0,61,27,0,0
CN(Cc1nccn1C)C(=O)CC1C(=O)NCCN1CC(c1ccccc1)c1ccccc1 (stereo not given),0,-,-,-,0
COc1cc(C2NC(=O)NC(c3ccccc3)=C2C(C)=O)cc([N+](=O)[O-])c1O (stereo not given),-,-,-,-,0
CC(C)C1S/C(=N/N=C/c2ccco2)NC1=O (stereo not given),3.25,0,0,0,0
Cc1ccccc1CSc1nc(-c2ccccc2)cc(=O)[nH]1,0,0,0,-,0
Cc1ccc(C)c(S(=O)(=O)N2C(=S)NC(=O)C2C(C)C)c1 (stereo not given),0,0,0,80,0
O=[N+]([O-])c1cccc(/C=N/Nc2nc(N3CCCCC3)nc(N3CCCCC3)n2)c1,0,-,-,71,0
COC(=O)c1ccc(COc2ccc3c(C)c(C)c(=O)oc3c2)o1,3.5,0,0,-,0
O=C1c2ccccc2C(=O)C1c1ccc2ccccc2n1,0,54,0,0,0
CC(C)COc1ccc(S(=O)(=O)NNC(=O)c2cc3ccccc3o2)cc1,0,0,0,0,0
CCC1S/C(=N/N=C/c2ccco2)N(c2ccc(F)cc2)C1=O (stereo not given),0,0,0,0,0
CCOC(=O)C(=Cc1ccc(F)cc1)C(=O)OCC,0,0,78,0,0
C/C(Cl)=C/Cn1c(SCC(C)C)nc2c1c(=O)[nH]c(=O)n2C,0,-,-,-,-
CCOc1ccccc1NC(=O)C1CCN(C(=O)Cc2ccccc2)CC1,0,-,-,0,0
CCS(=O)(=O)n1nc(-c2ccco2)nc1SC,0,0,0,0,0
COc1ccc(CN(C#N)c2nc(SC)nc(N(C)C)n2)cc1,0,0,0,-,10.9
CCCCOc1ccc(C(=O)NNC(=S)NC(=O)CC)cc1,0,48.4,0,0,0
COc1cccc(/C=C/C(=O)OCC(=O)Nc2ccc(S(=O)(=O)N3CCCC3)cc2)c1,0,0,0,0,9.8
CCOC(=O)c1cnn(-c2cc(C(C)(C)C)nc3c(-c4ccccc4)c(C)nn23)c1N,0,0,0,0,0
Cc1[nH]c2ccccc2c1CCC(N)=O,0,0,0,-,0
CC1CC2(CCCCC2)Nc2c1ccc1ccccc21 (stereo not given),0,0,-,0,9.4
O=C(O)c1ccc(CSc2nc3ccc(NC(=O)c4ccccc4C(=O)O)cc3s2)cc1,0,-,-,0,0
SMILES,Ins promoter up,BB579 growth dn,Yeast life ext,INS promoter inh,RAM inhibit
O=C(CN(Cc1ccccc1)S(=O)(=O)c1cccc(C(F)(F)F)c1)NC1CCCCC1,0,0,0,-,8.8
Cc1[nH]c2ccccc2c1Cc1nnc(SCC(N)=O)o1,4.82,0,0,0,0
COc1ccccc1NS(=O)(=O)c1cc([N+](=O)[O-])ccc1N/N=C/c1c(C)[nH]c2ccccc12,-,0,0,0,11
CCc1ccc(NC(=O)c2ccc3c(c2)C(=O)N(CCOC)C3Nc2ccc(CC)cc2)cc1 (stereo not given),0,0,0,0,0
Cc1ccc(S(=O)(=O)Nc2ccc(N3CCCCC3)cc2)cc1,0,-,-,-,0
CC1CC(C)(C)N(C(=O)NC2CCCCC2)c2ccccc21 (stereo not given),0,0,-,0,0
Cc1c(NS(=O)(=O)c2ccc(Cl)c(C(=O)OC(C)C(=O)NCc3ccco3)c2)c(=O)n(-c2ccccc2)n1C (stereo not given),0,-,-,0,0
CCN(CC)c1ccc(/C=C(/C#N)C(=O)NC(C)C)o1,-,-,-,-,0
COc1cccc(NC(=O)NC(C)C2CC3CCC2C3)c1 (stereo not given),0,-,-,-,0
COc1ccc(N(CC(=O)NC2CCCC2)C(=O)Cn2nnc(-c3ccc(F)cc3)n2)cc1OC,0,0,0,0,9.3
O=C1NN(c2ccccc2)C(=O)/C1=C\c1coc2ccc(O)cc2c1=O,0,-,-,-,-
O=C(CCSCc1ccc(Cl)cc1)NCc1ccco1,0,-,-,0,0
COc1ccc(NC(=O)C2CCC(C)(C(=O)O)C2(C)C)cc1 (stereo not given),0,0,0,0,0
C(=C\c1ccc2ccccc2n1)/c1ccccc1,0,-,-,-,-
O=C(NCCc1ccccc1)N1c2ccccc2Sc2ccccc21,0,0,0,0,9.8
Cc1nc2c(c(-c3ccccc3)c1C#N)C(=O)c1ccccc1-2,0,0,0,0,0
COc1ccc(CCNC(=O)CN2C(=O)NC(C)(c3ccc([N+](=O)[O-])cc3)C2=O)cc1 (stereo not given),0,-,-,-,0
O=C(NC1CC1)C1=C[C@@H](C2CCCCC2)C[C@@H](OCCCCO)O1,0,-,-,-,0
O=C(NN1C(=O)c2ccc3c4c(ccc(c24)C1=O)CC3)c1ccc(Br)cc1,-,0,0,0,0
CN(C)S(=O)(=O)c1ccc(N2CCCC2)c(C(=O)Nc2nc(-c3cc(F)ccc3F)cs2)c1,0,0,0,0,9.2
O=C1CC(c2ccccc2F)C2=C(COC2=O)N1 (stereo not given),0,-,-,0,0
COc1ccccc1C(=O)O/N=C(\N)c1ccc(Cl)cc1,-,0,0,0,0
CCOC(=O)c1cnn(-c2cc(C)nc3c(-c4ccccc4)cnn23)c1N,3.6,0,0,0,0
CSc1nc2cc(F)c(F)cc2n1C,0,0,0,86,0
CCCCN(C(=O)c1ccc(NC(=O)C(C)C)cc1)c1ccccc1,-,-,-,-,0
SMILES,Ins promoter up,BB579 growth dn,Yeast life ext,INS promoter inh,RAM inhibit
CC(C)OCCCN1C=C2C(=O)C(C)(OC(=O)CCc3ccccc3)C(=O)C=C2C=C1c1ccc(C#N)cc1 (stereo not given),0,-,-,-,-
CC(C)(C)C(=O)O/N=C1/C(=O)N(c2ccccc2)c2ccccc21,0,67.2,0,-,0
COc1cccc(NC(=O)N(Cc2ccco2)C(C)c2cccs2)c1 (stereo not given),0,0,0,0,0
Cc1cc(/C=C2\SC(=S)NC2=O)c(C)n1-c1ccc(O)cc1,3.66,-,-,-,-
Cc1ccccc1OCc1nc2c3c(ncn2n1)-c1ccccc1CC31CCCC1,0,0,0,-,11
CC1CN(c2nc(-c3ccccc3)nc3ccccc23)CC(C)O1 (stereo not given),0,0,0,92,0
O=C(Nc1ccc2c(c1)OCO2)NC1(C(F)(F)F)Oc2ccccc2O1,0,0,0,0,0
CCOc1cc(-n2nc(C)c(C#N)c2N)nc(SC)n1,-,0,-,76,0
CC(C)Sc1nc(N)nc(-c2cccs2)c1C#N,0,76.2,0,-,0
O=[N+]([O-])c1c(NCCO)cc(N2CCC3(CC2)OCCO3)c2nonc12,0,0,0,0,0
COc1ccccc1-n1nnnc1SCc1cc2c(cc1Br)OCO2,0,0,0,0,9.5
CCNC(=O)N1CCOCC1,0,0,0,85.7,0

# Bioassay records from PubChem.
